The nature of data set [1]: Partition coefficient (logP). The class given is physicochemical. The conditions noted are these: octanol/water.
The subject of data set [2] is Mus musculus. Nature of the data set: Average weight change of BDF1 female mice at a dose of 16 mg/kg per injection. It counts as functional. The essentials:
(§1)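 BDF1 female mice implanted ip with 10^6 ascites leukemia cells, then given the aziridinomitosene on day 1 only, six mice per dose. Average weight change is the weight difference between the treated and control groups.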

Data set [3] concerns Mus musculus. The data set is described as follows: Average weight change of BDF1 female mice at a dose of 32 mg/kg per injection. It counts as functional. A digest of the protocol:
as §1

The test system of data set [4] is Mus musculus. The data set is described as follows: Average weight change of BDF1 female mice at a dose of 4 mg/kg per injection. It counts as functional. The essentials: as §1
In data set [5] the test system is Mus musculus. The data set is described as follows: Average weight change of BDF1 female mice at a dose of 64 mg/kg per injection. It counts as functional. The essentials:
as §1

Data set [6] deals with P388. Nature of the data set: Compound was tested for antitumor activity against P388 Murine leukemia in BDF1 female mice at a dose of 3.2 mg/kg per injection given as MST treated / MST control x 100. It counts as functional, Mus musculus. A digest of the protocol: (§2)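 P388 ascites cells (10^6) implanted ip into BDF1 female mice. Aziridinomitosene given on day 1 only, six mice per dose; ten saline-treated mice on day 1 only as controls. Read-out is median survival time in days, %T/C = MST treated/MST control × 100, with 125 taken as significant. Mitomycin C run as a positive control at its optimal dose.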

Data set [7] has as its system P388. Nature of the data set: Compound was tested for antitumor activity against P388 Murine leukemia in BDF1 female mice at a dose of 16 mg/kg per injection. It counts as functional, Mus musculus. The essentials: as §2
Data set [8] relates to P388. The data set is described as follows: Minimum effective dose determined against P-388 Murine leukemia in BDF1 female mice. The class given is functional. The conditions noted are these: Mus musculus, read-out: MED.
Data set [9] deals with P388. The data set is described as follows: Compound was tested for antitumor activity against P388 Murine leukemia in BDF1 female mice at a dose of 32 mg/kg per injection. The class given is functional, Mus musculus. A digest of the protocol: as §2
The test system of data set [10] is P388. The data set is described as follows: Compound was tested for antitumor activity against P388 Murine leukemia in BDF1 female mice at a dose of 4 mg/kg per injection. It counts as functional, Mus musculus. The essentials:
as §2

For data set [11], the system named is P388. Nature of the data set: Compound was tested for antitumor activity against P388 Murine leukemia in BDF1 female mice at a dose of 64 mg/kg per injection. It counts as functional, Mus musculus. The essentials:
as §2

The test system of data set [12] is P388. Nature of the data set: Compound was tested for antitumor activity against P388 Murine leukemia in BDF1 female mice at a dose of 8 mg/kg per injection. It counts as functional, Mus musculus. The essentials:
as §2

Data set [13] deals with Mus musculus. Nature of the data set: Average weight change of BDF1 female mice at a dose of 8 mg/kg per injection. It counts as functional. A digest of the protocol: as §1
The test system of data set [14] is L1210. Nature of the data set: Compound was tested for antitumor activity against L-1210 Murine leukemia in BDF1 female mice at a dose of 12 mg/kg per injection. It counts as functional, Mus musculus. A digest of the protocol:
(§3)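 L-1210 run per NCI protocol. 10^6 ascites cells implanted ip into BDF1 female mice. Aziridinomitosene given on day 1 only, six mice per dose, with a control group of 36 mice. Median survival time in days is recorded, and %T/C = MST treated/MST control × 100, with 125 taken as significant.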

Data set [15] relates to L1210. Nature of the data set: Compound was tested for antitumor activity against L-1210 Murine leukemia in BDF1 female mice at a dose of 6 mg/kg per injection. It counts as functional, Mus musculus. The essentials:
as §3

The test system of data set [16] is L1210. Nature of the data set: Compound was tested for antitumor activity against L-1210 Murine leukemia in BDF1 female mice at a dose of 1.5 mg/kg per injection. It counts as functional, Mus musculus. A digest of the protocol: (§4)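 L-1210 leukemia, NCI protocol: 10^6 ascites cells implanted ip into BDF1 female mice. Six mice per dose, single dose on day 1 only, with a 36-mouse control group. Read-out is median survival time (MST), reported as %T/C = MST treated/MST control × 100, with 125 taken as significant. Average weight change is treated minus control weight.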

Data set [17] relates to L1210. Nature of the data set: Compound was tested for antitumor activity against L-1210 Murine leukemia in BDF1 female mice at a dose of 3 mg/kg per injection. The class given is functional, Mus musculus. The essentials: as §4
In data set [18] the test system is Mus musculus. The data set is described as follows: Average weight change of BDF1 female mice at a dose of 3 mg/kg per injection. It counts as functional. A digest of the protocol: as §4
Data set [19] relates to Mus musculus. The data set is described as follows: Average weight change of BDF1 female mice at a dose of 6 mg/kg per injection. It counts as functional. The essentials: as §1
The subject of data set [20] is Mus musculus. The data set is described as follows: Average weight change of BDF1 female mice at a dose of 1.5 mg/kg per injection. It counts as functional. A digest of the protocol:
as §4

The subject of data set [21] is Mus musculus. The data set is described as follows: Average weight change of BDF1 female mice at a dose of 12 mg/kg per injection. The class given is functional. A digest of the protocol: as §1

SMILES strings stand for the structures.

The molecule `CC1=C(NCc2ccco2)C(=O)c2c(COC(N)=O)c3n(c2C1=O)CC1NC31` (stereo unspecified) had a logP in data set [1] of 1.33. Further, the Weight change was -1.7 g in data set [2]; -1.2 g in [3]; -0.7 g in data set [4]; -1.8 g in [5]; 0.1 g in data set [13]. In addition, in data set [6], the T/C turned out to be 228%. For the same molecule, the MST in data set [7] was 156 days; in data set [9], 189 days; in data set [10] it was 122 days; in [11] it was 183 days; in [12], 144 days. The minimal effective dose in data set [8] worked out at 8 mg/kg.

Take `CO[C@@]12[C@H](COC(N)=O)C3=C(C(=O)C(C)=C(N)C3=O)N1C[C@@H]1N[C@@H]12` [MITOMYCIN]: the values for the % T/C in data set [14] and in data set [15] were 118% and 146%, respectively. Besides, the results for the T/C in [16] and in data set [17] were 116% and 118%, respectively. Further, the Weight change was -0.9 g in [18], -3.3 g in data set [19], -0.8 g in data set [20] and -4.8 g in data set [21].

As usually defined, the logP is the decadic logarithm of the partition coefficient of the neutral form, usually between octanol and water. Read a high logP as a more lipophilic compound. One may read the T/C as the result in the treated group divided by that in the control group, in per cent.
